The record followed here is article PMC11362645 (International Journal for Parasitology: Parasites and …, 2024).

The nature of series [1]: In vitro MTT cytotoxicity assay on MDBK cells. Format: cell-based, bovine. Particulars: bovine, MDBK cells (NBL-1 strain). The method in brief:
(§1)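 MDBK cells (NBL-1) were kept in MEM with 10% FBS and penicillin/streptomycin at 37 °C, 5% CO2, and passaged with Accutase at ~70% confluence. Cells were seeded at 2×10^4/well and grown 24 h. Test compound was added at final 0.1, 1, 10, 50 or 100 μM, with a DMSO solvent control, for 24 h. MTT was added for 2 h, formazan dissolved in 99% isopropanol, and A562 read. Viability = compound/DMSO ×100. Maximum non-toxic concentration = highest concentration with no significant viability effect. Three repeats.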
Background: Tetrazolium assays rely on reduction of a dye to a coloured formazan, in cell work by metabolically active cells.

Series [2] has as its system Madin-Darby bovine kidney (MDBK) cells. Put plainly: In vitro MTT cytotoxicity assay on MDBK cells. Particulars: MDBK cells; for Maximum non-toxic concentration: highest concentration with no significant effect on cell viability. Format: cell-based. In outline: as §1
Series [3] concerns E. tenella sporozoites. The experiment in a line: In vitro viability assay for E. tenella sporozoites. Format: cell-based, Eimeria tenella. Particulars: commercially available pure compounds at 100 μM, 24 h, DMSO-treated group = 100%. In outline:
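E. tenella OPU strain oocysts were sporulated in ~0.1% potassium dichromate at 28 °C and hypochlorite-treated. Sporocysts were excysted for 1–2 h at 41 °C in HBSS with 1% taurodeoxycholic acid and 0.25% trypsin. Sporozoites at 5×10^6/ml in phenol-red-free RPMI 1640 with antibiotics got test compound (screen 100 μM; IC50 range 1–100 μM) for 24 h at 37 °C, 5% CO2. Cell Count Reagent SF was then added for 3 h. Viability was expressed relative to DMSO = 100%.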

Marks after values point to notes of the source that are not given here.

What is called viability is a read-out of living cells in per cent, often relative to untreated cells. `COc1cc(C)cc(O)c1` [Component H-1, 3-Methoxy-5-methylphenol]: in series [1], the viability at 24 h, 0.1 µM came out at 106%; the viability at 24 h, 1 µM stood at 109%; the viability at 24 h, 10 µM worked out at 106%; the viability at 24 h, 50 µM was determined as 113%. Also, in series [1], the viability at 24 h, 100 µM came out at 112%. In addition, the “Maximum non-toxic concentration” value in series [2] was 100 µM.

In the case of `O=c1c(O[C@@H]2O[C@H](CO)[C@@H](O)[C@H](O)[C@H]2O)c(-c2ccc(O)c(O)c2)oc2cc(O)cc(O)c12` [Component A-4, Isoquercitrin], in series [1], the viability at 24 h, 0.1 µM turned out to be 98%; the viability at 24 h, 1 µM was determined as 110%; the viability at 24 h, 10 µM came to 104%; the viability at 24 h, 50 µM was found to be 109%. Further, in series [1], the viability at 24 h, 100 µM turned out to be 104%. Also, the “Maximum non-toxic concentration” value in series [2] was found to be 100 µM.

For `Oc1cc(O)c2c(c1)O[C@H](c1ccc(O)c(O)c1)[C@H](O)C2` [Component A-3, Epicatechin], in series [1], the viability at 24 h, 0.1 µM was found to be 103%; the viability at 24 h, 1 µM was 91%; the viability at 24 h, 10 µM is 92.3%; the viability at 24 h, 50 µM came to 109%. For the same compound, the viability at 24 h, 100 µM in series [1] was determined as 108%. Moreover, in series [2], the “Maximum non-toxic concentration” value stood at 100 µM.

In the case of `COC1OC(CO)C(O)C(O)C1O` (stereo not drawn) [Component F-2, β-Methylglucoside], the “Average cell viability (%)” value in series [2] (0.1 μM, 24 h, MTT) amounted to 99.2%; in series [2] (1 μM, 24 h, MTT) it was 102.1%; in series [2] (10 μM, 24 h, MTT) it was 104.6%; in series [2] (50 μM, 24 h, MTT), 102.0%; in series [2] (100 μM, 24 h, MTT), 104.9%. In series [2], the “Maximum non-toxic concentration” value amounted to 100 µM.

For `COc1ccc(-c2cc(=O)c3c(O)c(C)c(OC)cc3o2)cc1` [Component C-2, 8-Demethyleucalyptin], the “Average cell viability (%)” value in series [2] (0.1 μM, 24 h, MTT) is given as 97.8%; in series [2] (1 μM, 24 h, MTT), 92.5%; in series [2] (10 μM, 24 h, MTT), 98.7%; in series [2] (50 μM, 24 h, MTT), 85.2* %; in series [2] (100 μM, 24 h, MTT), 80.8* %. Also, the “Maximum non-toxic concentration” value in series [2] worked out at 10 µM.

On to `O=C(CCc1ccc(O)cc1)c1c(O)cc(O)cc1O[C@@H]1O[C@H](CO)[C@@H](O)[C@H](O)[C@H]1O` [Component C-7, Phlorhizin], for which the “Average cell viability (%)” value in series [2] (0.1 μM, 24 h, MTT) is 87.9%; in series [2] (1 μM, 24 h, MTT) it was 90.9%; in series [2] (10 μM, 24 h, MTT), 98.2%; in series [2] (50 μM, 24 h, MTT) it was 95.8%; in series [2] (100 μM, 24 h, MTT), 107.4%. In series [2], the “Maximum non-toxic concentration” value amounted to 100 µM.

On to `C[C@H]1[C@H](C)CC[C@]2(C)CC[C@]3(C)C(=CC[C@@H]4[C@@]5(C)CC[C@H](O)C(C)(C)[C@@H]5CC[C@]43C)[C@H]12` [α-amyrin, reference compound], for which the Sporozoite viability entry in series [3] is listed as “did not significantly reduce”.

On to `COc1cc(CCc2ccccc2O)cc(OC)c1O` [Component A-2, 4,2′-Dihydroxy-3,5-dimethoxydihydrostilbene], for which the “Average cell viability (%)” value in series [2] (0.1 μM, 24 h, MTT) was 98.7%; in series [2] (1 μM, 24 h, MTT) it was 105.9%; in series [2] (10 μM, 24 h, MTT) it was 107.0%; in series [2] (50 μM, 24 h, MTT), 103.4%; in series [2] (100 μM, 24 h, MTT) it was 107.3%. Moreover, in series [2], the “Maximum non-toxic concentration” value was found to be 100 µM.

Consider `Oc1cc(O)c2c(c1)OC(c1ccc(O)c(O)c1)C(O)C2` (stereo not drawn) [E−2, Catechin], for which the “Average cell viability (%)” value in series [2] (0.1 μM, 24 h, MTT) came out at 101.1%; in series [2] (1 μM, 24 h, MTT) it was 102.5%; in series [2] (10 μM, 24 h, MTT), 109.8%; in series [2] (50 μM, 24 h, MTT) it was 104.9%; in series [2] (100 μM, 24 h, MTT) it was 114.0%. Besides, in series [2], the “Maximum non-toxic concentration” value was 100 µM.

With `Oc1cc(O)cc(/C=C/c2ccccc2)c1` [Component A-5, Pinosylvin], in series [1], the viability at 24 h, 0.1 µM is 103%; the viability at 24 h, 1 µM came out at 102%; the viability at 24 h, 10 µM was 103%; the viability at 24 h, 50 µM came to 110%. For the same compound, the viability at 24 h, 100 µM in series [1] came out at 106%. Moreover, the “Maximum non-toxic concentration” value in series [2] is 100 µM.

Take `O=c1c(O[C@@H]2O[C@@H](CO)[C@H](O)[C@H]2O)c(-c2ccc(O)c(O)c2)oc2cc(O)cc(O)c12` [Component G-1, Avicularin]: in series [1], the viability at 24 h, 0.1 µM came out at 94.6%; the viability at 24 h, 1 µM was 96.9%; the viability at 24 h, 10 µM amounted to 88.5%; the viability at 24 h, 50 µM came out at 104%. Moreover, the viability at 24 h, 100 µM in series [1] was 89.5%. Moreover, the “Maximum non-toxic concentration” value in series [2] turned out to be 100 µM.

For the compound `C[C@H]1[C@H](C)CC[C@]2(CO)CC[C@]3(C)C(=CC[C@@H]4[C@@]5(C)CC[C@H](O)C(C)(C)[C@@H]5CC[C@]43C)[C@H]12` [Component B-1, Uvaol], in series [1], the viability at 24 h, 0.1 µM came to 95.6%; the viability at 24 h, 1 µM is 99.9%; the viability at 24 h, 10 µM came out at 110%; the viability at 24 h, 50 µM amounted to 55.9%. In addition, in series [1], the viability at 24 h, 100 µM came to 36.2%. The “Maximum non-toxic concentration” value in series [2] is 10 µM.

Consider `C[C@@H]1O[C@@H](O[C@H]2[C@H](O)[C@@H](O)[C@H](OC[C@H]3O[C@@H](OC(=O)[C@]45CCC(C)(C)C[C@H]4C4=CC[C@@H]6[C@@]7(C)CC[C@H](O[C@@H]8OC[C@H](O)[C@H](O)[C@H]8O[C@@H]8O[C@H](CO)[C@@H](O)[C@H](O)[C@H]8O)[C@@](C)(CO)[C@@H]7CC[C@@]6(C)[C@]4(C)CC5)[C@H](O)[C@@H](O)[C@@H]3O)O[C@@H]2CO)[C@H](O)[C@H](O)[C@H]1O` [Component I-1, Cauloside G], for which the “Average cell viability (%)” value was found to be 100.7% in series [2] (0.1 μM, 24 h, MTT); 103.3% in series [2] (1 μM, 24 h, MTT); 103.7% in series [2] (10 μM, 24 h, MTT); 97.0% in series [2] (50 μM, 24 h, MTT); 89.4% in series [2] (100 μM, 24 h, MTT). Also, in series [2], the “Maximum non-toxic concentration” value turned out to be 100 µM.

As to `Cc1cc(O)cc(O)c1` [Component H-2, 5-Methylbenzene-1,3-diol], in series [1], the viability at 24 h, 0.1 µM amounted to 92%; the viability at 24 h, 1 µM was 95.3%; the viability at 24 h, 10 µM stood at 94.8%; the viability at 24 h, 50 µM is 93.4%. Besides, in series [1], the viability at 24 h, 100 µM was 93.3%. In addition, the “Maximum non-toxic concentration” value in series [2] stood at 100 µM.

For the compound `OC[C@H]1O[C@@H](Oc2ccc(O)cc2)[C@H](O)[C@@H](O)[C@@H]1O` [E−1, Arbutin], in series [1], the viability at 24 h, 0.1 µM turned out to be 83.1%; the viability at 24 h, 1 µM came out at 86.4%; the viability at 24 h, 10 µM came out at 87.1%; the viability at 24 h, 50 µM was 108%. Also, in series [1], the viability at 24 h, 100 µM is 102%. In series [2], the “Maximum non-toxic concentration” value worked out at 100 µM.

With `Oc1cc(O)c2c(c1)O[C@H](c1cc(O)c(O)c(O)c1)[C@@H](O)C2` [Component F-1, Gallocatechin], in series [1], the viability at 24 h, 0.1 µM came to 80.8%; the viability at 24 h, 1 µM was 81.4%; the viability at 24 h, 10 µM was determined as 93.9%; the viability at 24 h, 50 µM came to 92.6%. Besides, the viability at 24 h, 100 µM in series [1] was found to be 85.2%. Moreover, the “Maximum non-toxic concentration” value in series [2] was found to be 100 µM.

In the case of `CC[C@@H](C(=O)[C@@H](C)[C@@H](O)[C@H](C)CCc1ccc(C)c(O)c1C(=O)O)[C@H]1O[C@](CC)([C@H]2CC[C@](O)(CC)[C@H](C)O2)C[C@@H]1C` [lasalocid, reference compound], in series [1], the viability at 24 h, 0.1 µM was 107%; the viability at 24 h, 1 µM is 110%; the viability at 24 h, 10 µM was 54.3%; the viability at 24 h, 50 µM worked out at 1.1%. In series [1], the viability at 24 h, 100 µM worked out at 0.4%. For the same compound, the “Concentration that significantly reduced the viability of MDBK cells” value in series [2] (24 h, MTT) was “higher than 10 μM”. For the same compound, the “Maximum non-toxic concentration” value in series [2] was found to be 1 µM.

Take `O=C1C[C@@H](c2ccc(O)cc2)Oc2cc(O)cc(O)c21` [Component D-1, Naringenin]: in series [1], the viability at 24 h, 0.1 µM amounted to 92.2%; the viability at 24 h, 1 µM is 97.3%; the viability at 24 h, 10 µM was determined as 99.3%; the viability at 24 h, 50 µM stood at 109%. The viability at 24 h, 100 µM in series [1] was found to be 107%. For the same compound, the “Maximum non-toxic concentration” value in series [2] worked out at 100 µM.

As for `O=C(CCc1ccc(O)cc1)c1c(O)cc(O[C@@H]2O[C@H](CO)[C@@H](O)[C@H](O)[C@H]2O)cc1O` [Component C-6, Trilobatin], the “Average cell viability (%)” value in series [2] (0.1 μM, 24 h, MTT) turned out to be 89.1%; in series [2] (1 μM, 24 h, MTT) it was 90.7%; in series [2] (10 μM, 24 h, MTT), 91.4%; in series [2] (50 μM, 24 h, MTT), 92.9%; in series [2] (100 μM, 24 h, MTT), 93.6%. Besides, the “Maximum non-toxic concentration” value in series [2] is 100 µM.

As for `CC1(C)CC[C@]2(C)CC[C@]3(C)C(=CC[C@@H]4[C@@]5(C)CC[C@H](O)C(C)(C)[C@@H]5CC[C@]43C)[C@@H]2C1` [β-amyrin, reference compound], the Sporozoite viability entry in series [3] is given as “did not significantly reduce”.
